The test system of experiment [1] is Mus musculus. Description: Protection against light-induced retinal degeneration in dark-adaptated BALB/c albino mouse assessed as reduction in ONL thinning at 10 mg/kg, ip dosed preincubated with compound for 15 to 30 mins of mydriasis followed by exposure to bright light at 15kLux for 30 mins by […]. Conditions: time 45-60 min. Type of experiment: functional, organism-based. Put shortly:
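Dark-adapted BALB/c albino mice (5–8 weeks) were dosed ip at 10 mg/kg (vehicle 25% DMSO/75% saline) 30 min before 30 min of 15 kLux white light. Pupils were dilated with metaoxedrine/tropicamide at 30 and 15 min prior. One week later, OCT centred on the optic nerve head measured ONL thickness 500 μm from the ONH border, averaged over four quadrants. Analysis used Welch's ANOVA with Dunnett's T3 tests.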

For experiment [2], the system named is Mus musculus. The experiment is described as follows: Protection against light-induced retinal degeneration in dark-adaptated BALB/c albino mouse assessed as reduction in ERG a- and b-wave amplitude deterioration at 10 mg/kg, ip dosed preincubated with compound for 15 to 30 mins of mydriasis followed by exposure to bright light at 15kLux for 30 mins by electroretinography analysis. The format is functional, organism-based. Conditions: time 45-60 min. In a few lines:
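BALB/c albino mice (5–8 weeks) were dark-adapted overnight and given 10 mg/kg ip in 25% DMSO/75% saline 30 min before light. Pupils were dilated with metaoxedrine (20 mg/mL) plus tropicamide (4 mg/mL) at 30 and 15 min prior. Freely moving mice received 30 min of 15 kLux white light. ERG a- and b-wave amplitudes were recorded one week later (10 cd·s/m2 stimulus). Analysis used Welch's ANOVA with Dunnett's T3 post hoc tests.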

The target in experiment [3] is 5-hydroxytryptamine receptor 2A (Homo sapiens) (UniProt P28223). The experiment is described as follows: Binding affinity to 5-HT2A (unknown origin).
For experiment [4], the target named is T1, 5-hydroxytryptamine receptor 2C (Homo sapiens) (UniProt P28335).
T1 sequence (whole entry): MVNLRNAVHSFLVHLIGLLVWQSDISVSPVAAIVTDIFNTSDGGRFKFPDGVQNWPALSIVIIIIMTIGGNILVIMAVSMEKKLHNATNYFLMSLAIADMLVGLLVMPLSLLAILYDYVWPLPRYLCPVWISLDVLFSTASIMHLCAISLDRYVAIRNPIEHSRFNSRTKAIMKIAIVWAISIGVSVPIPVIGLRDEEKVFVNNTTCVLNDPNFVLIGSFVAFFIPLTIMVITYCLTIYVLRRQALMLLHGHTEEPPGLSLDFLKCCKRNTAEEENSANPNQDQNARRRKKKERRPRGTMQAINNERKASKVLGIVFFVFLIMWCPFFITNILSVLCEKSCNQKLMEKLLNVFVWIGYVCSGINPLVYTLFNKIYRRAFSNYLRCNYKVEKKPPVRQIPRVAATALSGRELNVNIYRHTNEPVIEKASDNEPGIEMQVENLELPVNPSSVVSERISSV
The experiment is described as follows: Binding affinity to 5-HT2C (unknown origin).

The target of experiment [5] is T2, 5-hydroxytryptamine receptor 1A (Homo sapiens) (UniProt P08908).
T2 sequence (whole entry): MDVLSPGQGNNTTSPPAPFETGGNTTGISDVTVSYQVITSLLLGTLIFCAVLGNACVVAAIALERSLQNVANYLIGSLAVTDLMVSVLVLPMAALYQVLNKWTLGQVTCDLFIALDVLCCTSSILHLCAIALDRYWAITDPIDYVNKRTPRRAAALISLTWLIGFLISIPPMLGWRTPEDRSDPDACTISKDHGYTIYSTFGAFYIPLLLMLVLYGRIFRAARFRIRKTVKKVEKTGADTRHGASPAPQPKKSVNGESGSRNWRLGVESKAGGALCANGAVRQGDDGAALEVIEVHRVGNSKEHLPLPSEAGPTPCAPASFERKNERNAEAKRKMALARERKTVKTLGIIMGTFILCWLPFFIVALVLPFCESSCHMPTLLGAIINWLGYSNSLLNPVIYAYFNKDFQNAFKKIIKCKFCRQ
Description: Binding affinity to 5-HT1A (unknown origin).

The target in experiment [6] is 5-hydroxytryptamine receptor 2B (Homo sapiens) (UniProt P41595). The experiment is described as follows: Binding affinity to 5-HT2B (unknown origin).
The test system of experiment [7] is Mus musculus. The experiment is described as follows: Protection against light-induced retinal degeneration in dark-adaptated BALB/c albino mouse assessed as reduction in ONL thinning at 10 mg/kg, ip dosed preincubated with compound for 15 to 30 mins of mydriasis followed by exposure to bright light at 15kLux for 30 mins by […] relative to control. Further details: scale not given: the % may be the effect or the level left. Type of experiment: functional. The following applies: time 45-60 min. In a few lines:
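Same LIRD protocol in BALB/c mice aged 5–8 weeks: 10 mg/kg ip in 25% DMSO/saline 30 min before 30 min of 15 kLux white light, with mydriatics given beforehand. OCT imaging one week later, centred on the optic nerve head. ONL thickness measured 500 μm from the ONH border and averaged over four quadrants. Compared with vehicle; Welch's ANOVA with Dunnett's T3.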

Experiment [8] has as its system Mus musculus. The experiment is described as follows: Protection against light-induced retinal degeneration in dark-adaptated BALB/c albino mouse assessed as reduction in ERG a- and b-wave amplitude deterioration at 10 mg/kg, ip dosed preincubated with compound for 15 to 30 mins of mydriasis followed by exposure to bright light at 15kLux for 30 mins by electroretinography analysis relative to control. The format is functional. Further details: scale not given: the % may be the effect or the level left. The following applies: time 45-60 min. Put shortly: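 BALB/c albino mice aged 5–8 weeks, dark-adapted overnight. Dosed 10 mg/kg ip in 25% DMSO/75% saline 30 min before light. Pupils dilated with metaoxedrin (20 mg/mL) plus tropicamide (4 mg/mL) at 30 and 15 min prior. Exposed to 15 kLux white light for 30 min, freely moving. ERG a- and b-wave amplitudes recorded one week later at 10 cd·s/m2 stimulus. Compared with vehicle; mean ± SEM.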

The structures appear in SMILES notation. Active and inactive are the calls of the source. No cut-off for these calls is given here.

5-hydroxytryptamine receptor 2B (Homo sapiens), sequence (P41595 whole entry): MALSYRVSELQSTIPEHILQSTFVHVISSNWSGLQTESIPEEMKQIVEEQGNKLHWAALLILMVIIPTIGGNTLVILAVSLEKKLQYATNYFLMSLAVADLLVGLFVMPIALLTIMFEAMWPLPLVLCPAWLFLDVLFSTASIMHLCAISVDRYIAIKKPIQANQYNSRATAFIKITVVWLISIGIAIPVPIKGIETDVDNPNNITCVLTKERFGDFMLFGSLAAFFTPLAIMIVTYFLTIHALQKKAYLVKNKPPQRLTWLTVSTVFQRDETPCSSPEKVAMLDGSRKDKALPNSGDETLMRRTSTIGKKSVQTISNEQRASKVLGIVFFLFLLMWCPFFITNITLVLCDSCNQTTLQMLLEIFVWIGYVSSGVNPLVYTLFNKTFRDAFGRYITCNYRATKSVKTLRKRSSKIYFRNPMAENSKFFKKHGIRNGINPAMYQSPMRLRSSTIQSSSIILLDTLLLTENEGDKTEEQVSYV
5-hydroxytryptamine receptor 2A (Homo sapiens), sequence (P28223 whole entry): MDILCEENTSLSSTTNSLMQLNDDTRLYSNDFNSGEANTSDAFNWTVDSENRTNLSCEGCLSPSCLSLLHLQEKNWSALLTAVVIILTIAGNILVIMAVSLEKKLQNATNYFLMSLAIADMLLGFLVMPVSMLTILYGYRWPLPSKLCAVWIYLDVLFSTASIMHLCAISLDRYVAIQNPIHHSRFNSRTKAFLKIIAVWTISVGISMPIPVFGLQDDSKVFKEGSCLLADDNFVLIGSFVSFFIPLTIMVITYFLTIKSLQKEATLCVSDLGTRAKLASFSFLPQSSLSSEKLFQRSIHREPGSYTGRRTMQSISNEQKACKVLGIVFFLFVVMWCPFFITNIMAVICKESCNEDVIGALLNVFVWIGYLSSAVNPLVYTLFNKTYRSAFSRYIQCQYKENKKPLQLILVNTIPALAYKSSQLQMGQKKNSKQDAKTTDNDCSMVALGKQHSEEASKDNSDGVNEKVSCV

Regarding `CN1C[C@@H](CO)C=C2c3cccc4[nH]cc(c34)C[C@H]21`, the result in the experiment with Mus musculus [1] and in the experiment on Mus musculus [2] was Active.
For the molecule `CN(C)CCn1cc(Cc2ccccn2)c2ccc(F)cc21`, the result with Mus musculus [1] and in the experiment with Mus musculus [2] was inactive.
For `CN(C)CCn1cc(Cc2ccccn2)c2cc(F)ccc21`, the result in the experiment with Mus musculus [1] and with Mus musculus [2] was inactive.
`CN1C[C@]2(C)C[C@@]23c2cccc4[nH]cc(c24)C[C@H]13`: the outcome in the experiment on Mus musculus [1] and with Mus musculus [2] was Active.
Turning to `CN1C[C@@H](CO)C=C2c3cccc4[nH]cc(c34)C[C@@H]21`, the outcome in the experiment on Mus musculus [1] and in the experiment with Mus musculus [2] was inactive.
Take `CCN(CC)C(=O)[C@H]1CN(C)[C@H]2Cc3c[nH]c4cccc(c34)[C@@H]1C2`: the outcome (in experiment [3]; in experiment [4]; in the experiment on Mus musculus [1]; in experiment [5]; in experiment [6]; in the experiment with Mus musculus [2]) was inactive.
In the case of `CN1C[C@@]2(C)C[C@]23c2cccc4[nH]cc(c24)C[C@@H]13`, the result with Mus musculus [1] and in the experiment with Mus musculus [2] was Active.
Take `CC(C)C[C@H]1C(=O)N2CCC[C@H]2[C@]2(O)O[C@](NC(=O)[C@@H]3C=C4c5cccc6[nH]c(Br)c(c56)C[C@H]4N(C)C3)(C(C)C)C(=O)N12` [BROMOCRIPTINE]: the Activity in the experiment on Mus musculus [7] and with Mus musculus [8] was 70% each time.
For the molecule `CN1C[C@H](CO)C=C2c3cccc4[nH]cc(c34)C[C@H]21`, the result in the experiment on Mus musculus [1] and with Mus musculus [2] was Active.
For the molecule `CN1C[C@H](CO)C=C2c3cccc4[nH]cc(c34)C[C@@H]21`, the outcome in the experiment with Mus musculus [1] and in the experiment with Mus musculus [2] was inactive.
With `CN(C)CCn1cc(Cc2ccccn2)c2c(Br)cccc21`, the outcome in the experiment with Mus musculus [1] and with Mus musculus [2] was Active.

These data come from ChEMBL document CHEMBL5584271, “Synthesis and Biological Analysis of Iso-dimethyltryptamines in a Model of Light-Induced Retinal Degeneration” (2024).
